What was measured:
Oxytocin receptor = target: T1, Oxytocin receptor (Rattus norvegicus, UniProt P70536); assay: Inhibition of radioligand [3H]oxytocin binding at the oxytocin (OT) receptor in rat uterine tissue
T1 sequence (P70536 whole entry): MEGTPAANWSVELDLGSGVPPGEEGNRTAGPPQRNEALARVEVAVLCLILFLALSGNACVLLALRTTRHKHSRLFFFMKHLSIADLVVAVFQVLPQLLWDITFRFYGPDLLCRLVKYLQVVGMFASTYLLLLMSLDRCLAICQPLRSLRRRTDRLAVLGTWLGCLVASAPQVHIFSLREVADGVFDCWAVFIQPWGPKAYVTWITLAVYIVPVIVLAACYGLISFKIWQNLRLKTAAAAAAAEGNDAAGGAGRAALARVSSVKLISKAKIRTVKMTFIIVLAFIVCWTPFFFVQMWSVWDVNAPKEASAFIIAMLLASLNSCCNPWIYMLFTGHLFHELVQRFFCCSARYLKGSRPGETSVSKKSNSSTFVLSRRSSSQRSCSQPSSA
Outline: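 Uteri taken from rats given diethylstilbestrol dipropionate (0.3 mg/kg ip, 18–24 h before), crude membranes. 1 nM [3H]OT (30–60 Ci/mmol), equilibrium 60 min at 22 °C in 50 mM Tris-HCl, 5 mM MgCl2, 0.1% BSA, pH 7.4. Nonspecific binding with 1 mM unlabeled OT. Filtered on glass fiber. Initial single-concentration screen, then IC50 from seven concentrations by linear regression.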

Vasopressin V1 receptor = Vasopressin V1 receptor (Rattus norvegicus, UniProt P48974+P30560); assay: Inhibition of radioligand [3H]AVP binding to the vasopressin V1 receptor in rat liver tissue
Outline: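 Crude membranes from male rat liver (V1 sites) competed with 1 nM [3H]AVP (80–90 Ci/mmol). Equilibrium 30 min, 30 °C, buffer 100 mM Tris-HCl, 5 mM MgCl2, 0.1% BSA, 50 μM PMSF, 50 μg/mL bacitracin, pH 8.0. 10 μM unlabeled AVP for nonspecific binding. Filtration through glass-fiber filters. IC50 from linear regression over seven concentrations.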

Vasopressin V2 receptor = Vasopressin V2 receptor (Rattus norvegicus, UniProt Q00788); assay: Inhibition of radioligand [3H]-AVP binding to the vasopressin V2 receptor in rat kidney tissue
Sequence of Vasopressin V2 receptor (Q00788 whole entry): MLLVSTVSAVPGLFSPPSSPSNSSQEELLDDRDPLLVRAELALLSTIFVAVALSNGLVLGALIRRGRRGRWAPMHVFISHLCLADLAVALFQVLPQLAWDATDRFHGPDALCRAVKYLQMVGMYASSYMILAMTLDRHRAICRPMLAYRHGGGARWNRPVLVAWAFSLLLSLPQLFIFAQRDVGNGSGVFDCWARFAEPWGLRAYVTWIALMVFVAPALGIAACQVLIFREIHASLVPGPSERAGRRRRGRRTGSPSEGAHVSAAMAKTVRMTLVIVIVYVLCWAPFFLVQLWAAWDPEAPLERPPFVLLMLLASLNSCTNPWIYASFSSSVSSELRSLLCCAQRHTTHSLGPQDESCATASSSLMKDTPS
Outline: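 [3H]AVP (80–90 Ci/mmol) at 2 nM competed on crude membranes from male rat kidney medulla (V2 sites). Equilibrium 30 min at 30 °C in 100 mM Tris-HCl, 5 mM MgCl2, 0.1% BSA, 50 μM PMSF, 50 μg/mL bacitracin, pH 8.0. Nonspecific binding with 10 μM unlabeled AVP. Glass-fiber filtration. IC50 by linear regression of % inhibition vs log concentration, seven concentrations.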

CC1(C)[C@@H]2CC[C@@]1(CS(=O)(=O)N1CCC3(CCc4ccccc43)CC1)[C@@H](N1C(=O)CN(CC#N)C1=O)C2
IC50 (Oxytocin receptor): 4.2 nM
IC50 (Vasopressin V1 receptor): 530 nM
IC50 (Vasopressin V2 receptor): 1700 nM

Cn1cnc(CC(=O)NC(CCS(C)(=O)=O)C(=O)N[C@H]2C[C@H]3CC[C@]2(CS(=O)(=O)N2CCC4(CCc5ccccc54)CC2)C3(C)C)c1 (some centres not stated)
IC50 (Oxytocin receptor): 0.7 nM
IC50 (Vasopressin V1 receptor): 1200 nM
IC50 (Vasopressin V2 receptor): 490 nM

CC1(C)[C@@H]2CC[C@@]1(CS(=O)(=O)N1CCC3(C=Cc4ccccc43)CC1)[C@@](O)(CCNC(=O)Cc1ccncc1)C2
IC50 (Oxytocin receptor): 110 nM
IC50 (Vasopressin V1 receptor): 3000 nM
IC50 (Vasopressin V2 receptor): > 3000 nM

CC1(C)[C@@H]2CC[C@@]1(CS(=O)(=O)N1CCC3(CCc4ccccc43)CC1)[C@@H](NC(=O)CCc1ccccc1)C2
IC50 (Oxytocin receptor): 530 nM
IC50 (Vasopressin V1 receptor): 10000 nM
IC50 (Vasopressin V2 receptor): > 10000 nM

CC1CCC(=O)N1[C@H]1C[C@H]2CC[C@]1(CS(=O)(=O)N1CCC3(CCc4ccccc43)CC1)C2(C)C (some centres not stated)
IC50 (Oxytocin receptor): 180 nM
IC50 (Vasopressin V1 receptor): 3500 nM
IC50 (Vasopressin V2 receptor): 9300 nM

CC1(C)[C@@H]2CC[C@@]1(CS(=O)(=O)N1CCC3(CCc4ccccc43)CC1)[C@@H](NC(=O)Cc1csc(N)n1)C2
IC50 (Oxytocin receptor): 170 nM
IC50 (Vasopressin V1 receptor): > 3000 nM
IC50 (Vasopressin V2 receptor): > 3000 nM

CC1(C)[C@@H]2CC[C@@]1(CS(=O)(=O)N1CCC3(CCc4ccccc43)CC1)[C@@H](NC(=O)[C@@H](Cc1c[nH]cn1)NC(=O)CCC(N)=O)C2
IC50 (Oxytocin receptor): 32 nM
IC50 (Vasopressin V1 receptor): 3000 nM
IC50 (Vasopressin V2 receptor): 3000 nM

CC1(C)[C@@H]2CC[C@@]1(CS(=O)(=O)N1CCC3(CCc4ccccc43)CC1)[C@@H](NC(=O)C1CN3CCC1CC3)C2 (some centres not stated)
IC50 (Oxytocin receptor): 29 nM
IC50 (Vasopressin V1 receptor): 530 nM
IC50 (Vasopressin V2 receptor): 5500 nM

CC1(C)[C@@H]2CC[C@@]1(CS(=O)(=O)N1CCC3(CCc4ccccc43)CC1)[C@@H](N1C(=O)NC(Cc3c[nH]cn3)C1=O)C2 (single isomer, unassigned; isomer A)
IC50 (Oxytocin receptor): 16 nM
IC50 (Vasopressin V1 receptor): 600 nM
IC50 (Vasopressin V2 receptor): 2000 nM

CC1(C)[C@@H]2CC[C@@]1(CS(=O)(=O)N1CCC3(CCc4ccccc43)CC1)[C@@H](NC(=O)/C=C/c1c[nH]cn1)C2
IC50 (Oxytocin receptor): 150 nM
IC50 (Vasopressin V1 receptor): 5200 nM
IC50 (Vasopressin V2 receptor): 20000 nM

CC1(C)[C@@H]2CC[C@@]1(CS(=O)(=O)N1CCC3(CCc4ccccc43)CC1)[C@@H](NC(=O)CCc1cccnc1)C2
IC50 (Oxytocin receptor): 180 nM
IC50 (Vasopressin V1 receptor): > 3000 nM
IC50 (Vasopressin V2 receptor): > 3000 nM

Cn1cnc(CC(=O)N(CCS(C)(=O)=O)[C@H]2C[C@H]3CC[C@]2(CS(=O)(=O)N2CCC4(CCc5ccccc54)CC2)C3(C)C)c1
IC50 (Oxytocin receptor): 6 nM
IC50 (Vasopressin V1 receptor): 320 nM
IC50 (Vasopressin V2 receptor): 650 nM

CC1(C)[C@@H]2CC[C@@]1(CS(=O)(=O)N1CCC3(C=Cc4ccccc43)CC1)[C@@](O)(CCNC(=O)CC1CN3CCC1CC3)C2 (some centres not stated)
IC50 (Oxytocin receptor): 100 nM
IC50 (Vasopressin V1 receptor): 640 nM
IC50 (Vasopressin V2 receptor): 6200 nM

CC1(C)[C@@H]2CC[C@@]1(CS(=O)(=O)N1CCC3(C=Cc4ccccc43)CC1)[C@@](O)(CNC(=O)C1CN3CCC1CC3)C2 (some centres not stated)
IC50 (Oxytocin receptor): 57 nM
IC50 (Vasopressin V1 receptor): 470 nM
IC50 (Vasopressin V2 receptor): 6100 nM

Cc1[nH]cnc1C(=O)N[C@H]1C[C@H]2CC[C@]1(CS(=O)(=O)N1CCC3(CCc4ccccc43)CC1)C2(C)C
IC50 (Oxytocin receptor): 150 nM
IC50 (Vasopressin V1 receptor): > 3000 nM
IC50 (Vasopressin V2 receptor): > 3000 nM

CC1(C)[C@@H]2CC[C@@]1(CS(=O)(=O)N1CCC3(CCc4ccccc43)CC1)[C@@H](N1C(=O)NC(CN)C1=O)C2 (some centres not stated)
IC50 (Oxytocin receptor): 35 nM
IC50 (Vasopressin V1 receptor): 490 nM
IC50 (Vasopressin V2 receptor): 2100 nM

CC(C)C[C@@H](N)C(=O)N[C@H]1C[C@H]2CC[C@]1(CS(=O)(=O)N1CCC3(CCc4ccccc43)CC1)C2(C)C
IC50 (Oxytocin receptor): 580 nM
IC50 (Vasopressin V1 receptor): > 3000 nM
IC50 (Vasopressin V2 receptor): > 3000 nM

CC1(C)[C@@H]2CC[C@@]1(CS(=O)(=O)N1CCC3(CCc4ccccc43)CC1)[C@@H](N1C(=O)CN(Cc3nn[nH]n3)C1=O)C2
IC50 (Oxytocin receptor): 49 nM
IC50 (Vasopressin V1 receptor): 2000 nM
IC50 (Vasopressin V2 receptor): 4400 nM

CC1(C)[C@@H]2CC[C@@]1(CS(=O)(=O)N1CCC3(CCc4ccccc43)CC1)[C@@H](NC(N)=O)C2
IC50 (Oxytocin receptor): 460 nM
IC50 (Vasopressin V1 receptor): > 3000 nM
IC50 (Vasopressin V2 receptor): > 3000 nM
